# Results as given in ChEMBL document CHEMBL4371064, “Erythrofordins D and E, two new cassaine-type diterpenes from Erythrophleum suaveolens” (2019).
# How the values were obtained:
# Assay type in all cases: functional
# [1] = test system: CCRF-CEM; experiment: Growth inhibition of human CCRF-CEM cells incubated for 48 hrs by sulforhodamine B assay
# Summary of the method: (§1)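 Run in the NCI-60 human tumour cell line panel with dose-response testing. GI50 was determined for each cell line from its dose-response data.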
# [2] = test system: HL-60(TB); experiment: Growth inhibition of human HL-60(TB) cells incubated for 48 hrs by sulforhodamine B assay; settings: HL-60, 48 h
# Summary of the method: (§2)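 Run within the NCI-60 human tumour cell line panel as a dose-response screen. For each cell line the readouts are GI50, TGI and LC50. Per-line log values also feed a mean-graph analysis, in which the arithmetic mean of the log values across all lines is subtracted from each line's log value.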
# [3] = test system: MOLT-4; experiment: Growth inhibition of human MOLT4 cells incubated for 48 hrs by sulforhodamine B assay; settings: MOLT-4, 48 h; summary of the method: as §1
# [4] = test system: A549; experiment: Growth inhibition of human A549/ATCC cells incubated for 48 hrs by sulforhodamine B assay; settings: A549, 48 h; summary of the method: as §1
# [5] = test system: EKVX; experiment: Growth inhibition of human EKVX cells incubated for 48 hrs by sulforhodamine B assay; summary of the method: as §1
# [6] = test system: HOP-62; experiment: Growth inhibition of human HOP62 cells incubated for 48 hrs by sulforhodamine B assay; settings: HOP-62, 48 h; summary of the method: as §1
# [7] = test system: NCI-H226; experiment: Growth inhibition of human NCI-H226 cells incubated for 48 hrs by sulforhodamine B assay; settings: NCI-H226, 48 h; summary of the method: as §1
# [8] = test system: NCI-H23; experiment: Growth inhibition of human NCI-H23 cells incubated for 48 hrs by sulforhodamine B assay; settings: NCI-H23, 48 h; summary of the method: as §1
# [9] = test system: NCI-H460; experiment: Growth inhibition of human NCI-H460 cells incubated for 48 hrs by sulforhodamine B assay; settings: NCI-H460, 48 h; summary of the method: as §1
# [10] = test system: HCC 2998; experiment: Growth inhibition of human HCC2998 cells incubated for 48 hrs by sulforhodamine B assay; settings: HCC 2998, 48 h; summary of the method: as §1
# [11] = test system: HCT-15; experiment: Growth inhibition of human HCT15 cells incubated for 48 hrs by sulforhodamine B assay; settings: HCT-15, 48 h; summary of the method: as §1
# [12] = test system: HT-29; experiment: Growth inhibition of human HT-29 cells incubated for 48 hrs by sulforhodamine B assay; settings: HT-29, 48 h; summary of the method: as §1
# [13] = test system: SW-620; experiment: Growth inhibition of human SW620 cells incubated for 48 hrs by sulforhodamine B assay; settings: SW-620, 48 h
# Summary of the method: (§3)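 Tested in the NCI 60-human-tumour-cell-line screen using the five-dose format. GI₅₀ was derived from each cell line's dose-response. TGI and LC₅₀ were derived from the same dose-response data.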
# [14] = test system: SF-268; experiment: Growth inhibition of human SF268 cells incubated for 48 hrs by sulforhodamine B assay; settings: SF-268, 48 h; summary of the method: as §1
# [15] = test system: SF-295; experiment: Growth inhibition of human SF295 cells incubated for 48 hrs by sulforhodamine B assay; settings: SF-295, 48 h; summary of the method: as §1
# [16] = test system: SNB-19; experiment: Growth inhibition of human SNB19 cells incubated for 48 hrs by sulforhodamine B assay; settings: SNB-19, 48 h; summary of the method: as §1
# [17] = test system: SK-MEL-2; experiment: Growth inhibition of human SK-MEL-2 cells incubated for 48 hrs by sulforhodamine B assay; settings: SK-MEL-2, 48 h; summary of the method: as §1
# [18] = test system: UACC-257; experiment: Growth inhibition of human UACC257 cells incubated for 48 hrs by sulforhodamine B assay; settings: UACC-257, 48 h; summary of the method: as §3
# [19] = test system: OVCAR-4; experiment: Growth inhibition of human OVCAR4 cells incubated for 48 hrs by sulforhodamine B assay; settings: OVCAR-4, 48 h; summary of the method: as §1
# [20] = test system: OVCAR-8; experiment: Growth inhibition of human OVCAR8 cells incubated for 48 hrs by sulforhodamine B assay; settings: OVCAR-8, 48 h; summary of the method: as §1
# [21] = test system: SK-OV-3; experiment: Growth inhibition of human SKOV3 cells incubated for 48 hrs by sulforhodamine B assay; settings: SK-OV-3, 48 h; summary of the method: as §1
# [22] = test system: 786-0; experiment: Growth inhibition of human 786-0 cells incubated for 48 hrs by sulforhodamine B assay; settings: 786-0, 48 h; summary of the method: as §1
# [23] = test system: A498; experiment: Growth inhibition of human A498 cells incubated for 48 hrs by sulforhodamine B assay; settings: A498, 48 h; summary of the method: as §2
# [24] = test system: ACHN; experiment: Growth inhibition of human ACHN cells incubated for 48 hrs by sulforhodamine B assay; summary of the method: as §1
# [25] = test system: DU-145; experiment: Growth inhibition of human DU145 cells incubated for 48 hrs by sulforhodamine B assay; settings: DU-145, 48 h; summary of the method: as §1
# [26] = test system: MDA-MB-231; experiment: Growth inhibition of human MDA-MB-231 cells incubated for 48 hrs by sulforhodamine B assay; settings: MDA-MB-231, 48 h; summary of the method: as §1
# [27] = test system: BT-549; experiment: Growth inhibition of human BT549 cells incubated for 48 hrs by sulforhodamine B assay; settings: BT-549, 48 h; summary of the method: as §1
# [28] = test system: T47D; experiment: Growth inhibition of human T47D cells incubated for 48 hrs by sulforhodamine B assay; summary of the method: as §3
# [29] = read-out: pLC50 (the source's name) (converted)
smiles,measurement,setting,value
COC(=O)/C=C1\CC[C@H]2[C@@H](CC(=O)[C@H]3C(C)(C)C(=O)CC[C@]23C)[C@H]1C,GI50,[1],0.708 µM
same,LC50,[1],> 34.7 µM
same,TGI,[1]; read-out: pTGI (converted),2.29 µM
same,GI50,[2],0.977 µM
same,LC50,[2],> 34.7 µM
same,TGI,[2]; read-out: pTGI (converted),2.75 µM
same,GI50,[3],0.195 µM
same,LC50,[3],> 34.7 µM
same,TGI,[3]; read-out: pTGI (converted),1.15 µM
same,GI50,[4],0.427 µM
same,LC50,[4],1.82 µM
same,TGI,[4]; read-out: pTGI (converted),0.891 µM
same,GI50,[5],0.407 µM
same,LC50,[5],1.91 µM
same,TGI,[5]; read-out: pTGI (converted),0.871 µM
same,GI50,[6],0.55 µM
same,CC50,[6]; [29],2.63 µM
same,TGI,[6]; read-out: pTGI (converted),1.2 µM
same,GI50,[7],0.617 µM
same,LC50,[7],2.63 µM
same,TGI,[7]; read-out: pTGI (converted),1.29 µM
same,GI50,[8],0.661 µM
same,LC50,[8],> 34.7 µM
same,TGI,[8]; read-out: pTGI (converted),1.78 µM
same,GI50,[9],0.17 µM
same,LC50,[9],2.14 µM
same,TGI,[9]; read-out: pTGI (converted),0.661 µM
same,GI50,[10],1.45 µM
same,LC50,[10],> 34.7 µM
same,TGI,[10]; read-out: pTGI (converted),8.13 µM
same,GI50,[11],0.692 µM
same,LC50,[11],3.31 µM
same,TGI,[11]; read-out: pTGI (converted),1.51 µM
same,GI50,[12],0.955 µM
same,CC50,[12]; [29],12.9 µM
same,TGI,[12]; read-out: pTGI (converted),2.45 µM
same,GI50,[13],0.708 µM
same,LC50,[13],9.12 µM
same,TGI,[13]; read-out: pTGI (converted),1.7 µM
same,GI50,[14],0.331 µM
same,LC50,[14],1.91 µM
same,TGI,[14]; read-out: pTGI (converted),0.813 µM
same,GI50,[15],0.741 µM
same,LC50,[15],6.03 µM
same,TGI,[15]; read-out: pTGI (converted),1.74 µM
same,GI50,[16],1.2 µM
same,LC50,[16],12.9 µM
same,TGI,[16]; read-out: pTGI (converted),4.47 µM
same,GI50,[17],1.05 µM
same,LC50 (concentration killing 50% of cells),[17],> 34.7 µM
same,TGI,[17]; read-out: pTGI (converted),4.47 µM
same,GI50,[18],0.891 µM
same,LC50,[18],18.6 µM
same,TGI,[18]; read-out: pTGI (converted),2.45 µM
same,GI50,[19],0.676 µM
same,LC50,[19],5.75 µM
same,TGI,[19]; read-out: pTGI (converted),1.62 µM
same,GI50,[20],0.851 µM
same,LC50,[20],11 µM
same,TGI,[20]; read-out: pTGI (converted),2.29 µM
same,GI50,[21],1.02 µM
same,LC50,[21],> 34.7 µM
same,TGI,[21]; read-out: pTGI (converted),3.16 µM
same,GI50,[22],0.676 µM
same,LC50,[22],3.16 µM
same,TGI,[22]; read-out: pTGI (converted),1.45 µM
same,LC50,[23],> 34.7 µM
same,TGI,[23]; read-out: pTGI (converted),1.74 µM
same,GI50,[24],0.162 µM
same,LC50,[24],1.86 µM
same,TGI,[24]; read-out: pTGI (converted),0.617 µM
same,GI50,[25],0.575 µM
same,LC50 (concentration killing 50% of cells),[25],1.95 µM
same,TGI,[25]; read-out: pTGI (converted),1.05 µM
same,GI50,[26],1.48 µM
same,LC50,[26],> 34.7 µM
same,TGI,[26]; read-out: pTGI (converted),7.94 µM
same,GI50,[27],0.676 µM
same,LC50,[27],5.13 µM
same,TGI,[27]; read-out: pTGI (converted),1.66 µM
same,GI50,[28],1 µM
same,LC50,[28],> 34.7 µM
same,TGI,[28]; read-out: pTGI (converted),2.95 µM
